Reference: ChEMBL document CHEMBL1125733, “Fluoronaphthyridines and -quinolones as antibacterial agents. 3. Synthesis and structure-activity relationships of new 1-(1,1-dimethyl-2-fluoroethyl), 1-[1-methyl-1-(fluoromethyl)-2-fluoroethyl], and 1-[1,1-(difluoromethyl)-2-fluoroethyl] substituted derivatives” (J Med Chem, 1991)
Values after ≈ are worked out from the molar mass of the structure shown.

Columns and labels:
[1] = system: Klebsiella pneumoniae; assay: In vitro antibacterial activity against Klebsiella pneumoniae A 9664; assay type: functional
[2] = organism: Mus musculus; details: in vivo, po, 40 mg/kg
[3] = Compound was tested for the dose to protect 50% of mice from lethal infection against Streptococcus pneumoniae after peroral administration to OF1-strain of female Swiss mice.; assay type: functional; details: po, read-out: PD50
How it was run: (§1)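 Compounds dissolved in sterile water and given orally to female OF1 Swiss mice weighing 18-25 g, five mice per group.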

[4] = system: Streptococcus pneumoniae; assay: In vitro antibacterial activity against Streptococcus pneumoniae A 9585; assay type: functional
[5] = system: Enterococcus faecalis; assay: In vitro antibacterial activity against Enterococcus faecalis A 9809; assay type: functional
[6] = system: Staphylococcus aureus; assay: In vitro antibacterial activity (minimum inhibitory concentration, MIC) against Staphylococcus aureus A 9537.; assay type: functional
[7] = system: Enterobacter cloacae; assay: In vitro antibacterial activity against Enterobacter cloacae A 9656; assay type: functional
[8] = system: Serratia marcescens; assay: In vitro antibacterial activity (minimum inhibitory concentration) against Serratia marcescens A 20019.; assay type: functional
[9] = system: Haemophilus influenzae; assay: In vitro antibacterial activity against Haemophilus influenzae A 21515; assay type: functional
[10] = system: Escherichia coli; assay: Compound was tested for the dose to protect 50% of mice from lethal infection against Escherichia coli A 15119 after peroral administration to OF1-strain of female Swiss mice.; assay type: functional; details: po, read-out: PD50; how it was run: as §1
[11] = system: Bacteroides fragilis; assay: Compound was tested in vitro for its antibacterial activity (minimum inhibitory concentration) against Bacteroides fragilis A 22862.; assay type: functional; details: A22862
[12] = system: Morganella morganii; assay: In vitro antibacterial activity against Morganella morganii A 15153; assay type: functional
[13] = system: Staphylococcus aureus; assay: In vitro antibacterial activity against Staphylococcus aureus A 24227; assay type: functional
[14] = system: Staphylococcus aureus; assay: Compound was tested for the dose to protect 50% of mice from lethal infection against Staphylococcus aureus A 9606 after peroral administration to OF1-strain of female Swiss mice.; assay type: functional; details: po, read-out: PD50; how it was run: as §1
[15] = in vivo; details: mouse, po, 40 mg/kg
[16] = system: Escherichia coli; assay: In vitro antibacterial activity against Escherichia coli A 15119; assay type: functional
[17] = system: Mus musculus; assay: Compound was evaluated in vivo in blood samples from the orbital sinus for its concentration using Area under the time-concentration curve after 40 mg/kg intramuscular administration to mice; assay type: ADME, organism-based; set-up: dose 40 mg/kg, route intramuscular; details: im
How it was run: (§2)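 Mice were dosed at 40 mg/kg, either orally with a blunt needle and syringe or intramuscularly, with separate groups for each route. Blood was drawn from the orbital sinus at 5, 15, 30, 60, 120 and 180 min. Urine was pooled over 24 h. Drug levels were measured by agar disk diffusion microbioassay with Salmonella enteritidis A9531 as the assay organism.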

[18] = system: Pseudomonas aeruginosa; assay: Compound was tested in vitro for its antibacterial activity (minimum inhibitory concentration, MIC) against Pseudomonas aeruginosa A 9843; assay type: functional
[19] = Compound was evaluated in vivo in blood samples from the orbital sinus for its concentration after an intramuscular administration of 40 mg/kg in mice; assay type: ADME, organism-based; set-up: dose 40 mg/kg, route intramuscular; details: mouse, im; how it was run: as §2
[20] = system: Pseudomonas aeruginosa; assay: Compound was tested for the dose to protect 50% of mice from lethal infection against Pseudomonas aeruginosa A9843 after peroral administration to OF1-strain of female Swiss mice.; assay type: functional; details: po, read-out: PD50; how it was run: as §1
[21] = system: Proteus mirabilis; assay: In vitro antibacterial activity (minimum inhibitory concentration, MIC) against Proteus mirabilis A 9900; assay type: functional
[22] = Compound was evaluated in vivo in blood samples from the orbital sinus for its half life after 40 mg/kg of intramuscular administration in mice.; assay type: ADME, organism-based; set-up: dose 40 mg/kg, route intramuscular; details: mouse, im
[23] = organism: Canis familiaris; details: dog, in vivo, po, 25 mg/kg
[24] = in vivo; details: dog, po, 25 mg/kg
[25] = system: Mus musculus; assay: Compound was evaluated in vivo in urine sample collected over 24 hours for its concentration after 40 mg/kg peroral administration to mice; assay type: functional; details: route oral; how it was run: as §2
[26] = system: Mus musculus; assay: Compound was evaluated in vivo in urine sample collected over 24 hours for its concentration after 40 mg/kg intramuscular administration to mice; assay type: functional; how it was run: as §2
[27] = system: Canis familiaris; assay: Compound was evaluated in vivo in urine sample collected over 24 hours for its concentration after 25 mg/kg peroral administration to dogs.; details: route oral
[28] = in vivo; details: dog, po, 25 mg/kg; remark: listed apart in the source
[29] = in vivo; details: mouse, blood, po, 40 mg/kg

SMILES	MIC [1] [µg/mL]	AUC [2] [ng·h/mL]	ED50 [3] [mg/kg]	MIC [4] [µg/mL]	MIC [5] [µg/mL]	MIC [6] [µg/mL]	MIC [7] [µg/mL]	MIC [8] [µg/mL]	MIC [9] [µg/mL]	S [µg/mL]	ED50 [10] [mg/kg]	MIC [11] [µg/mL]	MIC [12] [µg/mL]	MIC [13] [µg/mL]	ED50 [14] [mg/kg]	MIC [16] [µg/mL]	AUC [17] [ng·h/mL]	MIC [18] [µg/mL]	Cmax [19] [ng/mL]	MIC [21] [µg/mL]	other results
CC(C)(CF)n1cc(C(=O)O)c(=O)c2cc(F)c(N3CC4C[C@@H]3CN4)nc21.Cl	0.25	7000	57.4	0.5	2	0.25	0.13	0.25	0.13	200	2.4	8	0.25	2	25	0.06	20000	0.5	8000	0.5	Cmax ([15]; blood): 4000 ng/mL; ED50 [20]: 4.9 mg/kg
Cl.O=C(O)c1cn(C(CF)(CF)CF)c2nc(N3CC4C[C@@H]3CN4)c(F)cc2c1=O	0.5	–	–	32	32	4	0.25	1	0.06	240	–	125	0.25	4	–	0.25	–	4	–	1	–
CC(CF)(CF)n1cc(C(=O)O)c(=O)c2cc(F)c(N3CC4C[C@@H]3CN4)nc21.Cl	0.5	–	–	8	4	2	0.13	0.5	0.016	–	–	32	0.13	2	–	0.13	–	1	–	0.5	–
C[C@H]1C[C@H](N)CN1c1nc2c(cc1F)c(=O)c(C(=O)O)cn2C(C)(C)CF.Cl	0.06	–	–	0.13	0.13	0.008	0.06	0.13	0.016	–	–	16	0.13	0.008	–	0.016	–	1	–	0.13	–
CC(C)(C)n1cc(C(=O)O)c(=O)c2cc(F)c(N3C[C@H]4C[C@@H]3CN4)nc21	0.016 (≈ 0.0444 µM)	14000	29.7	0.13 (≈ 0.361 µM)	0.5 (≈ 1.39 µM)	0.03 (≈ 0.0832 µM)	0.016 (≈ 0.0444 µM)	0.06 (≈ 0.166 µM)	0.03 (≈ 0.0832 µM)	80	1.8	4 (≈ 11.1 µM)	0.06 (≈ 0.166 µM)	0.03 (≈ 0.0832 µM)	1.6	0.008 (≈ 0.0222 µM)	25000	0.25 (≈ 0.694 µM)	13000	0.06 (≈ 0.166 µM)	half-life [22]: 1.58 h; AUC [23]: 55000 ng·h/mL; Cmax [24]: 5600 ng/mL; UR [25]: 34%; UR [26]: 39%; UR [27]: 20%; half-life [28]: 4.5 h; Cmax ([15]; blood): 10000 ng/mL; half-life [29]: 1.6 h; ED50 [20]: 4.7 mg/kg
O=C(O)c1cn(C2CC2)c2cc(N3CCNCC3)c(F)cc2c1=O [CIPROFLOXACIN]	0.06 (≈ 0.181 µM)	7000	> 69	0.25 (≈ 0.754 µM)	0.5 (≈ 1.51 µM)	0.06 (≈ 0.181 µM)	–	0.03 (≈ 0.0905 µM)	0.03 (≈ 0.0905 µM)	–	0.4	4 (≈ 12.1 µM)	–	0.13 (≈ 0.392 µM)	31	–	21000	–	15000	0.008 (≈ 0.0241 µM)	Cmax [24]: 3000 ng/mL; UR [25]: 30%; UR [26]: 46%; UR [27]: 17%; Cmax ([15]; in vivo): 6000 ng/mL; ED50 [20]: 2.6 mg/kg
